Laboratory results published in ChEMBL document CHEMBL1148798, “High-efficacy 5-HT1A agonists for antidepressant treatment: a renewed opportunity” (J Med Chem, 2007).

Tests used:
[1] = molecular target: T1, 5-hydroxytryptamine receptor 1A (Homo sapiens, UniProt P08908); test: Agonist activity at human 5HT1A receptor expressed in C6 cells assessed as stimulation of [35S]GTPgammaS binding; type: functional, cell-based
T1 sequence (P08908 whole entry): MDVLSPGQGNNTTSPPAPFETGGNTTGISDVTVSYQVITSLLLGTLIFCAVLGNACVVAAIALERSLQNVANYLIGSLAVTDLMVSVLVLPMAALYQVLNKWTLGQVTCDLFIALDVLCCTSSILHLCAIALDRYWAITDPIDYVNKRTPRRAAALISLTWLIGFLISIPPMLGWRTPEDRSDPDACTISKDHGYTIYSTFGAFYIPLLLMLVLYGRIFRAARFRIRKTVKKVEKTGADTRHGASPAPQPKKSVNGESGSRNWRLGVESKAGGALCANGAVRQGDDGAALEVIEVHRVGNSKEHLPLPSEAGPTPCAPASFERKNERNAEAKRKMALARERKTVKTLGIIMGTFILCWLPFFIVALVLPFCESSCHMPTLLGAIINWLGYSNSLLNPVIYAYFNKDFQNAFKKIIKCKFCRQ

[2] = molecular target: T2, 5-hydroxytryptamine receptor 1A (Rattus norvegicus, UniProt P19327); test: Binding affinity to 5HT1A receptor in rat cortex membrane; type: cell membranes
T2 sequence (P19327 whole entry): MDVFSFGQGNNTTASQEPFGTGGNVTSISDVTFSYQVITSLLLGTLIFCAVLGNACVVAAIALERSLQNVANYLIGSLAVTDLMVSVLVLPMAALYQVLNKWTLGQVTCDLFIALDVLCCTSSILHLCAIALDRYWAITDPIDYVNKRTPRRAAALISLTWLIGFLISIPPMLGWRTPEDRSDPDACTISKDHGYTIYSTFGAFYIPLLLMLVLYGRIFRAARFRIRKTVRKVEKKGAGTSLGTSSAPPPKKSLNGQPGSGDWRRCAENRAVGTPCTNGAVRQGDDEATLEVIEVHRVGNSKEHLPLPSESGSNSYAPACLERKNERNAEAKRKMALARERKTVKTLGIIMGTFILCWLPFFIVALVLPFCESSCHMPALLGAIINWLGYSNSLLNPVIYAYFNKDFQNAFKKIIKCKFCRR

[3] = molecular target: T3, 5-hydroxytryptamine receptor 1A (Homo sapiens) (UniProt P08908); test: Agonist activity at human 5HT1A receptor expressed in C6 cells assessed as stimulation of [35S]GTP-gamma-S binding relative to 5-hydroxytryptamine; type: functional, cell-based
T3 sequence (whole entry): T1 sequence (P08908 whole entry)
Summary of the method: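 Membranes from C6-glial cells expressing h5-HT1A, diluted 20-fold in 20 mM HEPES with 30 µM GDP, 100 mM NaCl, 3 mM MgCl2, 0.2 mM ascorbic acid (16-38 µg protein). Compound preincubated 30 min at 25 °C, then 500 pM [35S]GTPγS added. Six concentrations tested. Nonspecific binding with 10 µM GTPγS.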

Rattus norvegicus [4] = test: Antidepressant like activity in orally dosed rat after 60 mins by forced swimming test; type: functional; conditions: po, 1 h
Summary of the method: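 Porsolt-type test in rats: 15 min swim in a cylinder with 17 cm water at 25 °C, then 5 min retest 24 h later. Immobility scored blind. Vehicle po after session 1. Compound or vehicle po (10 mL/kg) 1 h before retest, n = 5-12 per dose, doses 0.01-40 mg/kg. Responders had immobility <138 s. […] MSD by Kruskal-Wallis then Dunn's test.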

Rattus norvegicus [5] = test: Induction of flat body posture in orally dosed rat as after 60 mins; type: functional; conditions: po, 1 h
Summary of the method: (§1)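 Compounds given po in H2O (10 mL/kg) to rats, five per dose, doses as free base. Forepaw treading sampled in 10 s per rat repeated 10 times over 10 min at 55-65 min. Present if uninterrupted for ≥3 s, responder if score ≥1. Flat body posture scored if present the whole period. […] Ratio is FBP ED50/FPT ED50.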

Rattus norvegicus [6] = test: Induction of forepaw treading in orally dosed rat after 60 mins; type: functional; conditions: po, 1 h; summary of the method: as §1
Rattus norvegicus [7] = species: Rattus norvegicus; test: Ratio of ED50 for flat body posture induction in rat to ED50 for forepaw treading induction in rat
[8] = Lipophilicity, log D of the compound; type: physicochemical; conditions: octanol/water
[9] = Dissociation constant, pKa of the compound; type: physicochemical
[10] = Bioavailability in orally dosed rat; type: ADME, organism-based; conditions: in vivo, po
[11] = Bioavailability in rat; type: ADME, organism-based; conditions: in vivo
[12] = Bioavailability in dog; type: ADME, organism-based, Canis lupus familiaris; conditions: in vivo

| Structure (SMILES) | EC50 [1] | Ki [2] | Emax [3] | ED50 (Rattus norvegicus [4]) | ED50 (Rattus norvegicus [5]) | ED50 (Rattus norvegicus [6]) | further results |
| --- | --- | --- | --- | --- | --- | --- | --- |
| O=C(c1ccc(F)c(Cl)c1)N1CCC(F)(CNCc2nccc(-c3ccco3)n2)CC1 | 10 nM | 0.427 nM | 79% | > 2.5 mg/kg |  |  |  |
| CNc1nc(CNCC2(F)CCN(C(=O)c3ccc(F)c(Cl)c3)CC2)ncc1Cl | 42.7 nM | 0.741 nM | 71.8% | 0.32 mg/kg |  |  |  |
| O=C(c1ccc(F)c(Cl)c1)N1CCC(F)(CNCc2ccc(Cl)cn2)CC1 | 69.2 nM | 0.692 nM | 80.4% |  | 4.9 mg/kg | 3.8 mg/kg | Ratio (Rattus norvegicus [7]): 1.3 |
| O=C(c1ccc(F)c(Cl)c1)N1CCC(F)(CNCc2ncc(Cl)cn2)CC1 | 155 nM | 3.39 nM | 76% | 0.03 mg/kg |  |  |  |
| O=C(c1ccc(F)c(Cl)c1)N1CCC(F)(CNCc2ccc(CO)cn2)CC1 | 2040 nM | 7.41 nM | 80% |  |  |  |  |
| COC(=O)c1cnc(CNCC2(F)CCN(C(=O)c3ccc(F)c(Cl)c3)CC2)nc1 |  | 219 nM |  |  |  |  |  |
| COc1ccnc(CNCC2(F)CCN(C(=O)c3ccc(F)c(Cl)c3)CC2)n1 | 447 nM | 6.46 nM | 75.5% |  |  |  |  |
| O=C(c1ccc(F)c(Cl)c1)N1CCC(F)(CNCc2ncc(CO)cn2)CC1 |  | 117 nM |  |  |  |  |  |
| O=c1[nH]c2ccccc2n1CCN1CCN(c2cccc(C(F)(F)F)c2)CC1 [FLIBANSERIN] | 631 nM | 11.7 nM | 72% | > 320 mg/kg | 20 mg/kg | > 40 mg/kg |  |
| CNc1ccnc(CNCC2(F)CCN(C(=O)c3ccc(F)c(Cl)c3)CC2)n1 | 309 nM | 4.79 nM | 58.8% |  |  |  |  |
| Cc1cnc(CNCC2(F)CCN(C(=O)c3ccc(F)c(Cl)c3)CC2)nc1 | 389 nM | 2.24 nM | 70.3% | 0.05 mg/kg | 8.3 mg/kg | 1.5 mg/kg | logD [8]: 1.5; pKa [9]: 6.7; Ratio (Rattus norvegicus [7]): 5.5; bioavailability [10]: > 80% |
| O=C(c1ccc(F)c(Cl)c1)N1CCC(F)(CNCc2ncccn2)CC1 |  | 95.5 nM |  |  |  |  |  |
| CCc1cnc(CNCC2(F)CCN(C(=O)c3ccc(F)c(Cl)c3)CC2)nc1 |  | 56.2 nM |  |  |  |  |  |
| CN(C)c1ccnc(CNCC2(F)CCN(C(=O)c3ccc(F)c(Cl)c3)CC2)n1 | 89.1 nM | 2.29 nM | 63.4% |  |  |  |  |
| CCCN(CCC)C1CCc2cccc(O)c2C1 (stereo unspecified) [8-OH-DPAT] |  |  | 35.9% | 0.75 mg/kg | > 40 mg/kg | 40 mg/kg |  |
| O=C(c1ccc(F)c(Cl)c1)N1CCC(F)(CNCc2ccc(C(F)F)cn2)CC1 | 240 nM | 3.8 nM | 96.4% |  | 4.2 mg/kg | 2.5 mg/kg | Ratio (Rattus norvegicus [7]): 1.7 |
| CC(=O)Nc1cccc(N2CCN(CCCCNS(=O)(=O)CC3CCCCC3)CC2)c1 [NALUZOTAN] | 93.3 nM | 30.2 nM | 6.6% | > 40 mg/kg | > 40 mg/kg | > 40 mg/kg |  |
| Cc1ccc(CNCC2(F)CCN(C(=O)c3ccc(F)c(Cl)c3)CC2)nn1 | 7940 nM | 5.62 nM | 89.7% |  |  |  |  |
| O=C(c1ccc(F)c(Cl)c1)N1CCC(F)(CNCc2ncc(C(F)F)cn2)CC1 | 3630 nM | 25.1 nM | 82.5% |  |  |  |  |
| O=C(O)c1ccc(CNCC2(F)CCN(C(=O)c3ccc(F)c(Cl)c3)CC2)nc1 |  | > 10000 nM |  |  |  |  |  |
| CNc1nc(CNCC2(F)CCN(C(=O)c3ccc(F)c(Cl)c3)CC2)ncc1C | 85.1 nM | 1.74 nM | 64.1% |  |  |  |  |
| Cc1cnc(CNCC2(F)CCN(C(=O)c3ccc(F)c(Cl)c3)CC2)cn1 |  | 66.1 nM |  |  |  |  |  |
| Cc1ccc(CNCC2(F)CCN(C(=O)c3ccc(F)c(Cl)c3)CC2)nc1 [BEFIRADOL] |  |  |  | 0.06 mg/kg | 1.4 mg/kg | 0.38 mg/kg | logD [8]: 2.6; pKa [9]: 6.4; bioavailability [11]: > 70%; bioavailability [12]: > 70% |
| O=C(c1ccc(F)c(Cl)c1)N1CCC(F)(CNCc2ccc(CF)cn2)CC1 | 229 nM | 1.2 nM | 61% | 0.17 mg/kg | 16 mg/kg | 6.1 mg/kg | Ratio (Rattus norvegicus [7]): 2.6 |
